From ChEMBL document CHEMBL1125603, “2-Chloro-1-(2,4-dichlorophenyl)-3-(1H-imidazol-1-yl)-2-phenylpropan-1-one hydrochloride, a novel, nonmutagenic antibacterial with specific activity against anaerobic bacteria” (1991)
≈ marks a conversion by molar mass, not a printed value.

Experiments:
Type in all cases: functional
Clostridium perfringens [1] = assay: Minimum inhibitory concentration against Clostridium perfringens (NCTC 523)(in vitro)
Procedure, shortened: (§1)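 Broth microdilution MIC in 96-well plates. Drugs dissolved in 20% polyethylene glycol 200/water (stock 200 μg/mL), then serially diluted 2-fold in the wells to final concentrations of 0.8–100 μg/mL. Final inoculum 10⁸ organisms/mL. Plates incubated 48 h at 37 °C in an anaerobic chamber before the MIC was read.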

[2] = system: Peptostreptococcus anaerobius; assay: Minimum inhibitory concentration against Peptostreptococcus anaerobius(in vitro)
Procedure, shortened: (§2)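 Broth microdilution: drug stock of 200 μg/mL in 20% polyethylene glycol 200/water, serially diluted 2-fold in the wells to final concentrations of 0.8–100 μg/mL. Final inoculum was 10⁸ organisms/mL. Plates were held at 37 °C for 48 h, in an anaerobic chamber for anaerobes or a conventional incubator for aerobes. MIC was then read.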

Finegoldia magna = assay: Minimum inhibitory concentration against Peptococcus magnus(in vitro); procedure, shortened: as §2
[3] = system: Fusobacterium necrophorum; assay: Minimum inhibitory concentration against Fusobacterium necrophorum (ATCC 11295)(in vitro); procedure, shortened: as §2
Pseudomonas aeruginosa = assay: Minimum inhibitory concentration against Pseudomonas aeruginosa (ATCC 27853)(in vitro); procedure, shortened: as §2
Anaerococcus prevotii = assay: Minimum inhibitory concentration against Peptococcus prevotti(in vitro); procedure, shortened: as §2
Bacteroides fragilis [4] = assay: Minimum inhibitory concentration against Bacteroides fragilis(NCTC 9344)(in vitro); procedure, shortened: as §2
Proteus vulgaris = assay: Minimum inhibitory concentration against Proteus vulgaris(ATCC 13315)(in vitro); procedure, shortened: as §2
Cutibacterium acnes [5] = assay: Minimum inhibitory concentration against Propionibacterium acnes(NCTC 7337)(in vitro); procedure, shortened: as §2
Bacteroides fragilis [6] = assay: Minimum inhibitory concentration against Bacteroides fragilis (MZ-R)(in vitro); procedure, shortened: as §2
Bacteroides fragilis [7] = assay: Minimum inhibitory concentration against Bacteroides fragilis(NCTC 10581)(in vitro); procedure, shortened: as §2
Bacteroides fragilis [8] = assay: Minimum inhibitory concentration against Bacteroides fragilis (WSI)(in vitro); procedure, shortened: as §2
Staphylococcus aureus = assay: Minimum inhibitory concentration against Staphylococcus aureus(ATCC 25923)(in vitro); procedure, shortened: as §2
Klebsiella pneumoniae = assay: Minimum inhibitory concentration against Klebsiella pneumoniae (ATCC 13883)(in vitro); procedure, shortened: as §2
Cutibacterium acnes [9] = assay: Minimum inhibitory concentration against Propionibacterium acnes(NCTC 737)(in vitro); procedure, shortened: as §2
Bacteroides fragilis [10] = assay: Minimum inhibitory concentration against Bacteroides fragilis(NCTC 9343)(in vitro); procedure, shortened: as §2
Clostridium perfringens [11] = assay: Minimum inhibitory concentration against Clostridium perfringens (NCTC 8237)(in vitro); procedure, shortened: as §1
Streptococcus pyogenes = assay: Minimum inhibitory concentration against Streptococcus pyogenes(ATCC 19615)(in vitro); procedure, shortened: as §2
Escherichia coli = assay: Minimum inhibitory concentration against Escherichia coli(ATCC 25922)(in vitro); procedure, shortened: as §2

Compound | MIC (Clostridium perfringens [1]) | MIC [2] | MIC (Finegoldia magna) | MIC [3] | MIC (Pseudomonas aeruginosa) | MIC (Anaerococcus prevotii) | MIC (Bacteroides fragilis [4]) | MIC (Proteus vulgaris) | MIC (Cutibacterium acnes [5]) | MIC (Bacteroides fragilis [6]) | MIC (Bacteroides fragilis [7]) | MIC (Bacteroides fragilis [8]) | MIC (Staphylococcus aureus) | MIC (Klebsiella pneumoniae) | MIC (Cutibacterium acnes [9]) | MIC (Bacteroides fragilis [10]) | MIC (Clostridium perfringens [11]) | MIC (Streptococcus pyogenes) | MIC (Escherichia coli)
C=C(C(=O)c1ccc(Cl)cc1Cl)c1ccccc1 | < 0.8 µg/mL | < 0.8 µg/mL | < 0.8 µg/mL | < 0.8 µg/mL | > 100 µg/mL | < 0.8 µg/mL | < 0.8 µg/mL | 6.2 µg/mL (≈ 22.4 µM) | < 0.8 µg/mL | < 0.8 µg/mL | < 0.8 µg/mL | < 0.8 µg/mL | < 0.8 µg/mL | > 100 µg/mL | < 0.8 µg/mL | < 0.8 µg/mL | < 0.8 µg/mL | < 0.8 µg/mL | > 100 µg/mL
O=C(c1ccc(Cl)cc1Cl)C(O)(Cn1ccnc1)c1ccccc1 (stereo unspecified) | 12.5 µg/mL (≈ 34.6 µM) | 50 µg/mL (≈ 138 µM) | > 100 µg/mL | > 100 µg/mL |  | 12.5 µg/mL (≈ 34.6 µM) | > 100 µg/mL | > 100 µg/mL | 50 µg/mL (≈ 138 µM) | > 100 µg/mL | 50 µg/mL (≈ 138 µM) | > 100 µg/mL | 25 µg/mL (≈ 69.2 µM) | > 100 µg/mL | 100 µg/mL (≈ 277 µM) | > 100 µg/mL | 25 µg/mL (≈ 69.2 µM) |  | > 100 µg/mL
Cc1ncc([N+](=O)[O-])n1CCO [METRONIDAZOLE] | < 0.8 µg/mL | < 0.8 µg/mL | < 0.8 µg/mL | < 0.8 µg/mL |  | 1.5 µg/mL (≈ 8.76 µM) | < 0.8 µg/mL |  | > 100 µg/mL | 6.2 µg/mL (≈ 36.2 µM) | < 0.8 µg/mL | 1.5 µg/mL (≈ 8.76 µM) |  |  | > 100 µg/mL | < 0.8 µg/mL | < 0.8 µg/mL |  | 
O=C(c1ccc(Cl)cc1Cl)C(Cn1ccnc1)c1ccccc1 (stereo unspecified) | < 0.8 µg/mL | < 0.8 µg/mL | < 0.8 µg/mL | < 0.8 µg/mL | > 100 µg/mL | < 0.8 µg/mL | < 0.8 µg/mL | 6.2 µg/mL (≈ 18 µM) | < 0.8 µg/mL | < 0.8 µg/mL | < 0.8 µg/mL | < 0.8 µg/mL | < 0.8 µg/mL | > 100 µg/mL | < 0.8 µg/mL | < 0.8 µg/mL | < 0.8 µg/mL | < 0.8 µg/mL | > 100 µg/mL
POLYMYXIN B |  |  |  |  | 3.1 µg/mL |  |  | 1.5 µg/mL |  |  |  |  | 25 µg/mL | < 0.8 µg/mL |  |  |  | 1.5 µg/mL | < 0.8 µg/mL
O=C(c1ccc(Cl)cc1Cl)C(Cl)(Cn1ccnc1)c1ccccc1 (stereo unspecified) | < 0.8 µg/mL | < 0.8 µg/mL | < 0.8 µg/mL | < 0.8 µg/mL | > 100 µg/mL | < 0.8 µg/mL | < 0.8 µg/mL | > 100 µg/mL | < 0.8 µg/mL | < 0.8 µg/mL | < 0.8 µg/mL | < 0.8 µg/mL | 25 µg/mL (≈ 65.8 µM) | > 100 µg/mL | < 0.8 µg/mL | < 0.8 µg/mL | < 0.8 µg/mL | 1.5 µg/mL (≈ 3.95 µM) | > 100 µg/mL
O=C(c1ccc(Cl)cc1Cl)C(Br)(Cn1ccnc1)c1ccccc1 (stereo unspecified) | < 0.8 µg/mL | 1.5 µg/mL (≈ 3.54 µM) | 1.5 µg/mL (≈ 3.54 µM) | < 0.8 µg/mL | > 100 µg/mL | 1.5 µg/mL (≈ 3.54 µM) | < 0.8 µg/mL | 12.5 µg/mL (≈ 29.5 µM) | < 0.8 µg/mL | < 0.8 µg/mL | < 0.8 µg/mL | < 0.8 µg/mL | 1.5 µg/mL (≈ 3.54 µM) | > 100 µg/mL | < 0.8 µg/mL | < 0.8 µg/mL | < 0.8 µg/mL | < 0.8 µg/mL | > 100 µg/mL
O=C(c1ccc(Cl)cc1Cl)C(F)(Cn1ccnc1)c1ccccc1 (stereo unspecified) | 3.1 µg/mL (≈ 8.53 µM) | 25 µg/mL (≈ 68.8 µM) | 25 µg/mL (≈ 68.8 µM) | 25 µg/mL (≈ 68.8 µM) | > 100 µg/mL | 6.2 µg/mL (≈ 17.1 µM) | 50 µg/mL (≈ 138 µM) | > 100 µg/mL | 25 µg/mL (≈ 68.8 µM) | 50 µg/mL (≈ 138 µM) | 50 µg/mL (≈ 138 µM) | 50 µg/mL (≈ 138 µM) | 50 µg/mL (≈ 138 µM) | > 100 µg/mL | 25 µg/mL (≈ 68.8 µM) | 50 µg/mL (≈ 138 µM) | 3.1 µg/mL (≈ 8.53 µM) | 6.2 µg/mL (≈ 17.1 µM) | > 100 µg/mL
